According to ChEMBL document CHEMBL3351594, “Cytotoxic dimeric epipolythiodiketopiperazines from the ascomycetous fungus Preussia typharum” (J Nat Prod, 2014):
pIC50: −log10 of the molar value. Active and inactive are the calls of the source. The rule behind the calls is not given here.

What was measured:
[1] = test system: MIA PaCa-2; experiment: Cytotoxicity against human MIAPaCa2 cells up to 30 uM after 24 hrs by MTT assay; assay type: functional, cell-based
[2] = target: mTORC1 (Homo sapiens) (UniProt P42345+Q8N122+Q9BVC4); settings: HeLa, 100 nM
Sequence of mTORC1 (Homo sapiens) (Q8N122 whole entry, looked up, other chains not shown): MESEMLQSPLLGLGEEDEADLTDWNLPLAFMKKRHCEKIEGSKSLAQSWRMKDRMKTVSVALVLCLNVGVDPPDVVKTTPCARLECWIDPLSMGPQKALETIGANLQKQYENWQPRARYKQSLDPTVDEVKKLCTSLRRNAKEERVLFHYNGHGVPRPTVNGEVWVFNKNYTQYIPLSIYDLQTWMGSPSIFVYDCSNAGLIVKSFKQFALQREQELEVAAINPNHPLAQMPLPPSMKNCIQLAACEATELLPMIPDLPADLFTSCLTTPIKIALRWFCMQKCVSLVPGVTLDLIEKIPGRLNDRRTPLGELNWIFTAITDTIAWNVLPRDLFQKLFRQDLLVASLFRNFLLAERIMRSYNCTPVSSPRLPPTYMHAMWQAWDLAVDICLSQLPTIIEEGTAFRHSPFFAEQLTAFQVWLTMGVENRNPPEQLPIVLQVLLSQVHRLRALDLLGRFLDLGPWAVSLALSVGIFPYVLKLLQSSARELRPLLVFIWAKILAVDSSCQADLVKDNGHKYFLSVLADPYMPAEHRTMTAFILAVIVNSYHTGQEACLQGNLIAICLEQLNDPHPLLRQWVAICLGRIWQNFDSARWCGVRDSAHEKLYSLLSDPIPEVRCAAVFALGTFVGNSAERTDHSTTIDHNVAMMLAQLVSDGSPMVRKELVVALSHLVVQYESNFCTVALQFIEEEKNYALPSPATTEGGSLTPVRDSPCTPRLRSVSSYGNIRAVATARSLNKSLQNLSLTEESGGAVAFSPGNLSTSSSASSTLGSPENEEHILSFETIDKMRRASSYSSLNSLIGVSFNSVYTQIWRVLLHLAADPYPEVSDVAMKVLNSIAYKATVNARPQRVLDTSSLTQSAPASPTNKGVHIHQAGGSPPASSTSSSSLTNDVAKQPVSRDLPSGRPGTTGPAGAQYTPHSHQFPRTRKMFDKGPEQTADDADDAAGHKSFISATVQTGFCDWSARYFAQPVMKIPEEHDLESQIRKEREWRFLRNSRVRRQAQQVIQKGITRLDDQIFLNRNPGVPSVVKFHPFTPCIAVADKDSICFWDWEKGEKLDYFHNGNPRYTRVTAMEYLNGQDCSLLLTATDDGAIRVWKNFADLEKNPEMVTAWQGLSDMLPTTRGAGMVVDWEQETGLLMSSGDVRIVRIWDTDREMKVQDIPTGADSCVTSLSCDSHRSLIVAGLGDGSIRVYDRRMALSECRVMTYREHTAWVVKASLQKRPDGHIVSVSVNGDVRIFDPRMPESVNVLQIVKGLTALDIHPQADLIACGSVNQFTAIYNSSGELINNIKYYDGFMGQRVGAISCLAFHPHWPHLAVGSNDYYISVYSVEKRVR
Sequence of mTORC1 (Homo sapiens) (Q9BVC4 whole entry, looked up, other chains not shown): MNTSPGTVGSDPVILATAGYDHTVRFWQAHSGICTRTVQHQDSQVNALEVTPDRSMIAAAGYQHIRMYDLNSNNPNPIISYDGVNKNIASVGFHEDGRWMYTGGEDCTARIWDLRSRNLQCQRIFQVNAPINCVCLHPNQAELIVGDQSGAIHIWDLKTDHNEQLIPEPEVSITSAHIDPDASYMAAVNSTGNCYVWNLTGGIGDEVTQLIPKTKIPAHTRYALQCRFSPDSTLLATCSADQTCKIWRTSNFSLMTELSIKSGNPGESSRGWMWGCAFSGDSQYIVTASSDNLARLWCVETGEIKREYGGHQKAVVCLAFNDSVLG

[3] = Cytotoxicity against human MIAPaCa2 cells after 24 hrs by MTT assay; assay type: functional, cell-based; settings: MIA PaCa-2, 24 h
[4] = Cytotoxicity against human SKOV3 cells by SRB method; assay type: functional; settings: SK-OV-3
In short: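 SRB assay in SK-OV-3 cells; percent cell growth per Boyd et al.; GI50, TGI and LC50 fitted from dose–response curves of percent growth; mean ± SE, n = 3 or 4 independent experiments.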

[5] = Cytotoxicity against human P-gp expressing SKOV3-M6/6 cells by SRB assay; assay type: functional
In short: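 SRB assay in SK-OV-3/MDR-1-6/6 cells, a single-cell clone of SKOV-3/MDR1 (P-gp). Percent cell growth follows Boyd et al. GI50 was derived from dose–response curves of percent growth. Results are mean ± SE of n = 3 or 4 independent experiments. Relative resistance is calculated against parental SK-OV-3.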

[6] = test system: SK-OV-3; experiment: Resistance ratio of GI50 for human P-gp expressing SKOV3-M6/6 cells to GI50 for human SKOV3 cells; assay type: functional
In short: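 SRB assay in SK-OV-3 and its P-gp/MDR1 single-cell clone SK-OV-3/MDR-1-6/6; GI50 from percent growth dose–response curves, n = 3 or 4 independent experiments; relative resistance taken as ratio of GI50 in the MDR line to parental.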

SMILES	Activity [1]	pIC50 [3]	also measured
CS[C@@]1(C(C)C)C(=O)N2[C@H]3N(C)c4ccccc4[C@@]3(C34c5ccccc5N[C@H]3N3C(=O)[C@@](CO)(SC)N(C)C(=O)[C@]3(SC)[C@H]4O)[C@H](O)[C@]2(SC)C(=O)N1C (stereo not given in full)	inactive		
CO[C@H]1C[C@@H]2CC[C@@H](C)[C@@](O)(O2)C(=O)C(=O)N2CCCC[C@H]2C(=O)O[C@H]([C@H](C)C[C@@H]2CC[C@@H](O)[C@H](OC)C2)CC(=O)[C@H](C)/C=C(\C)[C@@H](O)[C@@H](OC)C(=O)[C@H](C)C[C@H](C)/C=C/C=C/C=C/1C			inhibition [2]: Active
CS[C@@]1(C(C)C)C(=O)N2[C@H]3Nc4ccccc4[C@@]3(C34c5ccccc5N(C)[C@H]3N3C(=O)[C@@](CO)(SC)N(C)C(=O)[C@]3(SC)[C@H]4O)[C@H](O)[C@]2(SC)C(=O)N1C (stereo not given in full)	inactive		
CC(C)[C@@]12SS[C@]3(C(=O)N1C)[C@@H](O)[C@]1(C45c6ccccc6N[C@H]4N4C(=O)[C@]6(CO)SS[C@]4(C(=O)N6C)[C@H]5O)c4ccccc4N[C@@H]1N3C2=O (stereo not given in full)		7.47	
CC(=O)O[C@H]1C(=O)[C@@]2(C)[C@H]([C@H](OC(=O)c3ccccc3)[C@]3(O)C[C@H](OC(=O)[C@H](O)[C@@H](NC(=O)c4ccccc4)c4ccccc4)C(C)=C1C3(C)C)[C@]1(OC(C)=O)CO[C@@H]1C[C@@H]2O [PACLITAXEL]			GI50 [4]: 0.0047 µM; GI50 [5]: 0.6 µM; Ratio [6]: 127
CS[C@@]1(C(C)C)C(=O)N2[C@H]3Nc4ccccc4[C@@]3(C34c5ccccc5N[C@H]3N3C(=O)[C@@](CO)(SC)N(C)C(=O)[C@]3(SC)[C@H]4O)[C@H](O)[C@]2(SC)C(=O)N1C (stereo not given in full)	inactive		
CC(C)[C@@]12SS[C@]3(C(=O)N1C)[C@@H](O)[C@]1(C45c6ccccc6N[C@H]4N4C(=O)[C@]6(CO)SSSS[C@]4(C(=O)N6C)[C@H]5O)c4ccccc4N[C@@H]1N3C2=O (stereo not given in full)		7.37	
CC(C)[C@@]12SS[C@]3(C(=O)N1C)[C@@H](O)[C@]1(C45c6ccccc6N[C@H]4N4C(=O)[C@@]6(CO)SSSS[C@@]4(C(=O)N6C)[C@H]5O)c4ccccc4N[C@@H]1N3C2=O (stereo not given in full)		8.04	
